Experimental data: ChEMBL document CHEMBL4513216, “Probing the Open Global Health Chemical Diversity Library for Multistage-Active Starting Points for Next-Generation Antimalarials” (ACS Infect Dis, 2020)

Assay: Toxicity liver stage against HepG2, at 10uM
Type: cell-based
Design: test concentration 10 uM, cell line HepG2-A16-CD81EGFP
Details: human, HepG2-A16-CD81EGFP cells; read-out: INHIBITION
In short: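 Uninfected HepG2-A16-CD81EGFP cells, 3 × 10^3 per well, 1536-well, plated on prespotted compound at 10 μM final, parasite-free screening media added to match infected plates; puromycin 10 μM positive, DMSO 0.5% negative; run in parallel with 48 h PbLuc assay at 37 °C, 5% CO2; viability by CellTiter-Glo luminescence, normalized to controls.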

| Structure (SMILES) | cytotoxicity at 10 µM |
| --- | --- |
| COc1ccc(C(=O)c2cnc(C(C)C)n2C)cc1 | 15.5% |
| c1cc(-c2c[nH]c([C@@H]3COCCN3C3CCOCC3)n2)ccn1 | -0.113% |
| CC(C)(C)CC(=O)NC[C@H]1OC[C@@H](NC2CCC(F)(F)CC2)[C@@H]1O | -1.23% |
| O=C(c1ccncc1)N1CCC(Cc2cnc3[nH]ccc3c2)CC1 | -1.86% |
| Cc1ccccc1CNC(=O)c1ccccc1-n1cnc(CN)c1 | -7.22% |
| Cc1cn[nH]c1C1CCCCN1C(=O)CCc1c(C)n[nH]c1C (stereo not drawn) | -10.5% |
| CCOCCC(=O)Nc1cccc(Cl)c1COC | -3.81% |
| CC(Nc1cccc(F)c1C#N)c1cccc(S(N)(=O)=O)c1 (stereo not drawn) | 12.8% |
| CN(Cc1ccccn1)C(=O)C(c1ccccc1)N1CCSCC1 (stereo not drawn) | -9.71% |
| COc1c(CNC(C)c2sc(C)nc2C)c(C(C)C)nn1C (stereo not drawn) | 7.97% |
| Cc1cnc(C(=O)N2CCOCC2C)cn1 (stereo not drawn) | -3.83% |
| CCN(C(=O)CS(=O)(=O)c1cc(OC)c(OC)cc1C)C1CC1 | -3.91% |
| O=C(Cc1cccnc1)NCCS(=O)(=O)c1ccccc1F | 6.72% |
| COc1ccc(NC(=O)NCC(C)N2CCc3ccccc32)cc1 (stereo not drawn) | -2.42% |
| CCc1csc(C2CCCN(C(=O)CCn3cc(C)cn3)C2)n1 (stereo not drawn) | 1.82% |
| CC(C(=O)N(C)C)N1CCCN(C(=O)Oc2ccccc2)CC1 (stereo not drawn) | -0.37% |
| O=C(CCCn1cncn1)N1CCCCC1c1nccs1 (stereo not drawn) | 8.6% |
| CN(Cc1nccn1C)C(CO)c1cccc(Br)c1 (stereo not drawn) | -1.29% |
| Cc1cnc(CCN(C)C(=O)c2cccc(N(C)C)c2)s1 | 2.05% |
| N#Cc1c(F)cccc1N1CCN(S(=O)(=O)c2cccs2)CC1 | 14.2% |
| CS(=O)(=O)c1ccc(CNCC2CCN(CCO)CC2)cc1 | -18.8% |

| Structure (SMILES) | cytotoxicity at 10 µM |
| --- | --- |
| COCCCNc1nc(CNC(C)=O)cc(-c2ccco2)n1 | -5.52% |
| CC(C)[C@H](NS(C)(=O)=O)C(=O)NCc1cc(-c2ccccc2)n[nH]1 | -8.94% |
| N[C@H]1CN(C(=O)CCc2cc(Cl)no2)C[C@@H]1c1ccccc1 | -7.03% |
| Cc1nc(CN2CCCn3nc(CNC(=O)C4CCC4)cc3C2)co1 | 3.26% |
| CCCc1ccc(CN2CCN(C(=O)CC(C)C)[C@@H]3CS(=O)(=O)C[C@@H]32)o1 | 5.31% |
| Cc1ccc2oc(=O)n(CCC(=O)N3CCC4(CN(C)C(=O)O4)C3)c2c1 (stereo not drawn) | 1.66% |
| Cc1nc(CN(C)C(=O)c2cccc(CC3CCNCC3)c2)no1 | -5.56% |
| COc1ccc(N2CCN(C(=O)C3CN(C)C(=O)N3)CC2(C)C)cc1 (stereo not drawn) | 0.254% |
| COCCC(=O)NCc1cccnc1-n1cnc2ccccc21 | -8.42% |
| CC(C)N1CCC(C(=O)N2CCCN(c3ccccc3)CC2)CC1 | 7.4% |
| N[C@H]1CN(C(=O)c2ccccc2OCCc2ccccc2)C[C@@H]1C1CC1 | -2.68% |
| O=C(NC1CCOC1)c1cccc(S(=O)(=O)NCCCc2ncc[nH]2)c1 (stereo not drawn) | -2.26% |
| Cc1cnc(C(=O)N2CCCC(c3nccn3Cc3cscn3)C2)cn1 (stereo not drawn) | -7.92% |
| OC1(CN2CCCCC2)CCN(c2cc(C(F)(F)F)ccn2)C1 (stereo not drawn) | -2.22% |
| COc1nc(C)c(C(=O)NCc2cc(N3CCOCC3)ncn2)s1 | 12.9% |
| OCc1csc(N2CCCN(Cc3ccc(F)cc3)CC2)n1 | -2.58% |
| COc1cccc(Cn2cc(C3=CCN(CC(=O)N(C)C)CC3)cn2)c1 | -13.1% |
| CCN1CC(C(=O)N2CCN(c3nsc4ccccc34)CC2)CCC1=O (stereo not drawn) | 16.2% |
| CCC1(C(=O)O)CCCN(C(=O)c2ccc(N3CCN(C)CC3)cc2)C1 (stereo not drawn) | -2.35% |
| O=S1(=O)COCCN1Cc1ccc(F)cc1Cl | 14.7% |
| O=c1cnc2ccccc2n1CCCn1ccnc1 | -3.85% |

| Structure (SMILES) | cytotoxicity at 10 µM |
| --- | --- |
| CC(C)Cc1ncc2c(n1)CN(c1nc3ccccc3cc1CO)C2 | 1.18% |
| CCN(CC)C(=O)[C@@H]1C[C@H](n2cc(-c3ccccn3)nn2)CN1 | -20.6% |
| CCCC(=O)Nc1cccc(C(=O)N(C)CCCC2CCCO2)c1 (stereo not drawn) | 1.03% |
| NC(=O)c1cccc(CC2CCN(C(=O)CCCN3CCOCC3)C2)c1 (stereo not drawn) | -11.3% |
| CN1CCC(c2ncc3c(n2)CCN(C(=O)CC2C=CCC2)C3)CC1 (stereo not drawn) | 1.68% |
| CC(C)c1nc(C2CCCN2Cc2nnc(C3CCC3)o2)no1 (stereo not drawn) | -15.6% |
| Cc1nc(CNC(=O)NCC(O)c2ccc(F)cc2)cs1 (stereo not drawn) | -10.4% |
| Cn1cc(C(=O)N2CCSc3ccccc32)ccc1=O | -22.9% |
| Cc1cnn(C2CCCN(C(=O)CCc3cscn3)C2)c1 (stereo not drawn) | -12.9% |
| O=C(NCCN1CCCC1)C1(c2ccc(Cl)cc2)CCOCC1 | -2.16% |
| CCc1ccc(C(=O)N2CCCC(n3nc(C)nc3C)C2)o1 (stereo not drawn) | -7.8% |
| c1ccc(-c2nc(CNCCn3cccn3)cs2)nc1 | -21.1% |
| CCN1CCN(C2CCN(Cc3nc(C4CC4)no3)CC2)C1=O | -2.69% |
| COc1cccc2cc(CNC(=O)N3CCOC(C)(C)C3)oc12 | -14.8% |
| CN1CCOC(CNCc2coc(-c3cccc(Cl)c3)n2)C1 (stereo not drawn) | -15.9% |
| Cc1cnn(C2CCCN(C(=O)Cc3n[nH]c4ccccc34)C2)c1 (stereo not drawn) | -6.8% |
| O=C(NCCN1CCCCCC1=O)c1ccc(=O)[nH]n1 | -19.3% |
| NC(=O)NC(=O)CCN1CCN(c2nccs2)CC1 | -33.6% |
| COc1ncccc1C(=O)N1CCC(Nc2ccc(C)nn2)CC1 | -18.1% |
| CCN1CCN(C(=O)NCc2cccnc2-n2cccn2)CC1 | -7.97% |
| COc1ncccc1CNC(=O)c1ccco1 | -8.48% |

| Structure (SMILES) | cytotoxicity at 10 µM |
| --- | --- |
| c1cncc(-c2noc(CN3CCCCC3Cn3cccn3)n2)c1 (stereo not drawn) | -2.42% |
| Cc1cc(CN(C)C(=O)c2ccc(OCC(F)(F)F)nc2)no1 | -6.19% |
| Cc1nn(C)c(N(C)C)c1CNCc1ccccc1Cn1cccn1 | -8.06% |
| Cc1cnn(CC2CCCCN2CC(=O)Nc2nc(C)cs2)c1 (stereo not drawn) | 0.109% |
| COc1ccc(CNC(=O)NCCCNS(C)(=O)=O)cc1OC | -10.6% |
| CC(=O)Nc1nc(C(=O)NCc2ccc(N3CCCCC3)cc2)cs1 | -2.75% |
| O=C(CCNc1ncccn1)N1CCCN(c2nccs2)CC1 | -14.3% |
| CC(Cn1cccn1)NCc1csc(Cc2ccccc2)n1 (stereo not drawn) | -8.15% |
| COc1cc(C(=O)N2CCCC(c3cc(C)[nH]n3)C2)cc(OC)c1C (stereo not drawn) | -10.5% |
| Cc1ccc(OCCCC(=O)NC(C)c2nnc3n2CCC3)cc1 (stereo not drawn) | -15% |
| Cc1cnc(C(=O)NCc2cccnc2OC(C)C)cn1 | -23.4% |
| O=C1COc2c(cccc2C(=O)N2CCCC2Cn2cccn2)N1 (stereo not drawn) | -4.47% |
| Cc1ncc2c(n1)CN(Cc1nc3ccccc3o1)CC2 | -0.602% |
| CCc1nc(C2CCCN2C(=O)C2=COCC2)no1 (stereo not drawn) | 8.64% |
| Cc1nc(CN2CCN(CC(=O)Nc3c(C)cccc3C)CC2)no1 | -3.1% |
| CC(C)c1nnc2n1CCN(CC(=O)Nc1nncs1)C2 | -4.02% |
| CCC(CN1CCCC1)n1cncc1-c1cnn(-c2ccccc2)c1 (stereo not drawn) | 5.87% |
| CN(C)C(=O)CN1C[C@H]2CC[C@@H](C1)N(Cc1ccc3nsnc3c1)C2 | 2.3% |
| COC(=O)Cn1c(=O)[nH]c2cn(-c3cccc(Cl)c3)c(=O)n21 | -1.39% |
| Cc1nc(C(C)n2cc3[nH]cccc-3c2=O)cs1 (stereo not drawn) | -3.13% |
